# From ChEMBL document CHEMBL3994654, “Discovery of phenyl acetamides as potent and selective GPR119 agonists” (Bioorg Med Chem Lett, 2017)
# Assays:
# [1] = target: T1, Glucose-dependent insulinotropic receptor (Homo sapiens) (UniProt Q8TDV5); experiment: Agonist activity at human GPR119 expressed in HEK293 cells assessed as increase in intracellular cAMP level after 60 mins by HTRF assay relative to control; format: functional, cell-based
# T1 sequence (whole entry): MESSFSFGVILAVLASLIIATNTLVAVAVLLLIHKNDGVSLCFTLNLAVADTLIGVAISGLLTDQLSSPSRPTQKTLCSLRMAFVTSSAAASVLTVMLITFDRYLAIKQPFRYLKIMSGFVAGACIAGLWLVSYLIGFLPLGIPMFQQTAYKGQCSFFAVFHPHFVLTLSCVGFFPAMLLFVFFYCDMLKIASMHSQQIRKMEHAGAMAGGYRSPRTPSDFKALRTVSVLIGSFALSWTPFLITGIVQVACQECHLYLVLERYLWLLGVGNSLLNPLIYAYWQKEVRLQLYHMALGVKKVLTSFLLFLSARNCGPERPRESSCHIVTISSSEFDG
# Procedure, shortened: (§1)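 EC50 values are means of at least 2 independent experiments, with a few single determinations. Maximal response is reported as the percentage of cAMP stimulation at the maximal dose tested, normalised to an internal agonist control set as 100%.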
# [2] = target: T2, Glucose-dependent insulinotropic receptor (Mus musculus, UniProt Q7TQP3); experiment: Agonist activity at mouse GPR119 expressed in CHO cells co-expressing Galpha15 assessed as increase in intracellular cAMP level after 60 mins by HTRF assay; format: functional, cell-based
# T2 sequence (Q7TQP3 whole entry): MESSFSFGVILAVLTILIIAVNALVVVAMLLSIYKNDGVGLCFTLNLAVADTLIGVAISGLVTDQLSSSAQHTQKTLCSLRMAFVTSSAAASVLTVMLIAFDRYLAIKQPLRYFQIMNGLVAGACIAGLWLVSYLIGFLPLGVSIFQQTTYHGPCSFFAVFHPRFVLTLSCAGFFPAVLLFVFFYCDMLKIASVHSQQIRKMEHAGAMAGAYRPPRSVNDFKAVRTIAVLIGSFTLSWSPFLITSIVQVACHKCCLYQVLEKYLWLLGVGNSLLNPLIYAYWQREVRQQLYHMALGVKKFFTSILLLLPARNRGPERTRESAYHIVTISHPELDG
# Procedure, shortened: (§2)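 cAMP stimulation is also given as % control at the top concentration, relative to an internal agonist control set at 100% cAMP stimulation. EC50 values are means of at least 2 independent experiments, except for two compounds.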
# [3] = target: T3, Glucose-dependent insulinotropic receptor (Homo sapiens, UniProt Q8TDV5); experiment: Agonist activity at human GPR119 expressed in HEK293 cells assessed as increase in intracellular cAMP level after 60 mins by HTRF assay; format: functional, cell-based; procedure, shortened: as §2
# T3 sequence (Q8TDV5 whole entry): T1 sequence (whole entry)
# [4] = target: T4, Glucose-dependent insulinotropic receptor (Mus musculus) (UniProt Q7TQP3); experiment: Agonist activity at mouse GPR119 expressed in CHO cells co-expressing Galpha15 assessed as increase in intracellular cAMP level after 60 mins by HTRF assay relative to control; format: functional, cell-based; procedure, shortened: as §1
# T4 sequence (whole entry): T2 sequence (Q7TQP3 whole entry)
# [5] = Kinetic solubility in fasted state simulated intestinal fluid at pH 6.5; format: physicochemical; settings: read-out: Kinetic_solubility
# [6] = target: Voltage-gated inwardly rectifying potassium channel KCNH2 (Homo sapiens, UniProt Q12809)
# Chain of Voltage-gated inwardly rectifying potassium channel KCNH2 (Q12809 whole entry): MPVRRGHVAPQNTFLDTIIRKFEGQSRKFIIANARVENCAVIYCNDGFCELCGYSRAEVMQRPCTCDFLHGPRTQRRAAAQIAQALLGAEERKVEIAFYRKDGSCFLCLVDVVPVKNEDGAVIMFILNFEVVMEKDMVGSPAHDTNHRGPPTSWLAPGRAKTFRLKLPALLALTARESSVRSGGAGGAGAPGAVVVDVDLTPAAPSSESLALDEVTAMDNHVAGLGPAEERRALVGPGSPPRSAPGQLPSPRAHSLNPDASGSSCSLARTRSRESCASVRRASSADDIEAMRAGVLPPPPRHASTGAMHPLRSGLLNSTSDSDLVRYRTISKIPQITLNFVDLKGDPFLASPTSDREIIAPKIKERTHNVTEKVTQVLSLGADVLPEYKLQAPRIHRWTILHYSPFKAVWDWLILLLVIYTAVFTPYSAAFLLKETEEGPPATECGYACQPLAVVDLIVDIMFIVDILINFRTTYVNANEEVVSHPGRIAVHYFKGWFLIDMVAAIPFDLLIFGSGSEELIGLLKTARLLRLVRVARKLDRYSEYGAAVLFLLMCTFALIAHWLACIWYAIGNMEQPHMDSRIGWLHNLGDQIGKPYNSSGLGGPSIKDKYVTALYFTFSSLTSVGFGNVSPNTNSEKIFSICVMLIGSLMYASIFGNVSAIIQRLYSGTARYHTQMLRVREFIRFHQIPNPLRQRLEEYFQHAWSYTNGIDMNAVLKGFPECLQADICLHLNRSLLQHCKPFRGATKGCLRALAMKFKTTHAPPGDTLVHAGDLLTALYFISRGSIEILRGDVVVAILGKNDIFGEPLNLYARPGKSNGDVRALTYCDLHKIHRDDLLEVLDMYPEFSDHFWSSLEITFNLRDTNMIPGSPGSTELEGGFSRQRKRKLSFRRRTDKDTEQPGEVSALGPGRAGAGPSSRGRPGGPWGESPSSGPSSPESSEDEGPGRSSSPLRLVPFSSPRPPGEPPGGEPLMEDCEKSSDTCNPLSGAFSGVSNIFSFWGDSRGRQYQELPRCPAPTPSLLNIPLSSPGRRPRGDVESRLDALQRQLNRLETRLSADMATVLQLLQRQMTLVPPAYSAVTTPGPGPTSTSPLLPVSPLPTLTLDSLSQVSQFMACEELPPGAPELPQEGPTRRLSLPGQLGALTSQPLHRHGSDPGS
# [7] = Half life in Wistar Han rat at 0.5 mg/kg, iv by LC-MS/MS analysis; format: ADME, organism-based; settings: in vivo
SMILES,Activity [1],EC50 [2],EC50 [3],Activity [4],solubility kinetic [5],IC50 [6],half-life [7]
NC(=O)Cc1ccc(OCC[C@@H]2C[C@@H]2C2CCN(c3ncc(Cl)cn3)CC2)cc1,85%,16 nM,67 nM,68%,–,–,–
O=C(Cc1ccc(OCC[C@@H]2C[C@@H]2C2CCN(c3ncc(Cl)cn3)CC2)cc1)N1CCC1,82%,0.5 nM,0.8 nM,93%,97 µM,7.4 µM,282 min
O=C(Cc1ccc(OCC[C@@H]2C[C@@H]2C2CCN(c3ncc(Cl)cn3)CC2)nc1)N1CCC1,112%,5.1 nM,9.4 nM,133%,83 µM,2.1 µM,–
CCc1cnc(N2CCC([C@H]3C[C@H]3CCOc3ccc(CC(=O)N4CCC4)c(F)c3)CC2)nc1,103%,0.84 nM,0.4 nM,111%,140 µM,3.2 µM,–
O=C(Cc1ccc(OCC[C@@H]2C[C@@H]2C2CCN(c3ncc(Cl)cn3)CC2)cc1F)N1CC(O)C1,89%,6.7 nM,0.8 nM,110%,144 µM,–,210 min
CC(C)c1noc(N2CCC([C@H]3C[C@H]3CCOc3ccc(CC(=O)N4CCC4)c(F)c3)CC2)n1,78%,6.7 nM,2 nM,102%,126 µM,7 µM,108 min
COCc1cnc(N2CCC([C@H]3C[C@H]3CCOc3ccc(CC(=O)N4CCC4)c(F)c3)CC2)nc1,82%,1.6 nM,0.7 nM,90%,152 µM,19 µM,114 min
